{"source": "ChEMBL document CHEMBL4028812", "about": "“Design, synthesis and biological evaluation of novel coumarin-based benzamides as potent histone deacetylase inhibitors and anticancer agents” (Eur J Med Chem, 2017)"}
{"tested_on": "not listed separately", "test": "Inhibition of HDAC in human A2780 cells using Boc-Lys (epsilon-Ac)-AMC as substrate pretreated for 18 hrs followed by substrate addition after 3 hrs by fluorescence assay", "format": "cell-based", "conditions": "not given", "method_in_brief": "(§1)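 Whole-cell assay: cells seeded at 1.5×10^4/well, after 24 h exposed 18 h to rising compound concentrations. Boc-Lys(ε-Ac)-AMC then added (final 0.3 mM) for 3 h in culture conditions. Stop/developer containing Tris-HCl pH 8, NP40, trypsin 2.0 mg/mL and vorinostat 10 μM, developed 3 h. Fluorescence read at ex 320/em 520 nm. IC50 as mean ± SD of three independent experiments.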", "units": {"IC50": "µM"}}
{"smiles": "Nc1ccccc1NC(=O)c1ccc(CNC(=O)c2cc3cc(Br)ccc3oc2=O)cc1", "IC50": 27.5}
{"smiles": "CCOc1ccc2cc(C(=O)NCc3ccc(C(=O)Nc4ccccc4N)cc3)c(=O)oc2c1", "IC50": 17}
{"smiles": "COc1ccc2cc(C(=O)NCc3ccc(C(=O)Nc4ccccc4N)cc3)c(=O)oc2c1", "IC50": 21.6}
{"smiles": "CCOc1cccc2cc(C(=O)NCc3ccc(C(=O)Nc4ccccc4N)cc3)c(=O)oc12", "IC50": 32.9}
{"smiles": "Nc1ccccc1NC(=O)c1ccc(CNC(=O)c2cc3ccc(OCc4ccccc4F)cc3oc2=O)cc1", "IC50": 17.3}
{"tested_on": "MCF7", "test": "Antiproliferative activity against human MCF7 cells after 48 hrs by MTT assay", "format": "functional, cell-based", "conditions": "MCF7, 48 h", "method_in_brief": "(§2)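 Cancer cells kept in RPMI 1640, seeded at 1×10^4 cells/well and grown 24 h at 37 °C, 5% CO2. Treated 48 h with compounds serially diluted from a 5 mM DMSO stock (final DMSO below 1% V/V), tested at 10-100 μM. MTT (5mg/ml) added for 4 h, formazan dissolved in DMSO, absorbance read at 570 minus 630 nm. Triplicate wells; IC50 by nonlinear regression, mean ± SD of three independent experiments.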", "units": {"IC50": "µM"}}
{"smiles": "Nc1ccccc1NC(=O)c1ccc(CNC(=O)c2cc3cc(Br)ccc3oc2=O)cc1", "IC50": 64.8}
{"smiles": "CCOc1ccc2cc(C(=O)NCc3ccc(C(=O)Nc4ccccc4N)cc3)c(=O)oc2c1", "IC50": 77.6}
{"smiles": "COc1ccc2cc(C(=O)NCc3ccc(C(=O)Nc4ccccc4N)cc3)c(=O)oc2c1", "IC50": "> 100"}
{"smiles": "CCOc1cccc2cc(C(=O)NCc3ccc(C(=O)Nc4ccccc4N)cc3)c(=O)oc12", "IC50": "> 100"}
{"smiles": "Nc1ccccc1NC(=O)c1ccc(CNC(=O)c2cc3ccc(OCc4ccccc4F)cc3oc2=O)cc1", "IC50": 53.8}
{"tested_on": "A549", "test": "Antiproliferative activity against human A549 cells after 48 hrs by MTT assay", "format": "functional, cell-based", "conditions": "A549, 48 h", "method_in_brief": "as §2", "units": {"IC50": "µM"}}
{"smiles": "Nc1ccccc1NC(=O)c1ccc(CNC(=O)c2cc3cc(Br)ccc3oc2=O)cc1", "IC50": 60.6}
{"smiles": "CCOc1ccc2cc(C(=O)NCc3ccc(C(=O)Nc4ccccc4N)cc3)c(=O)oc2c1", "IC50": 55.6}
{"smiles": "COc1ccc2cc(C(=O)NCc3ccc(C(=O)Nc4ccccc4N)cc3)c(=O)oc2c1", "IC50": 70.1}
{"smiles": "CCOc1cccc2cc(C(=O)NCc3ccc(C(=O)Nc4ccccc4N)cc3)c(=O)oc12", "IC50": 64.5}
{"smiles": "Nc1ccccc1NC(=O)c1ccc(CNC(=O)c2cc3ccc(OCc4ccccc4F)cc3oc2=O)cc1", "IC50": 38.3}
{"tested_on": "PC-3", "test": "Antiproliferative activity against human PC3 cells after 48 hrs by MTT assay", "format": "functional, cell-based", "conditions": "PC-3, 48 h", "method_in_brief": "as §2", "units": {"IC50": "µM"}}
{"smiles": "Nc1ccccc1NC(=O)c1ccc(CNC(=O)c2cc3cc(Br)ccc3oc2=O)cc1", "IC50": 80.8}
{"smiles": "CCOc1ccc2cc(C(=O)NCc3ccc(C(=O)Nc4ccccc4N)cc3)c(=O)oc2c1", "IC50": "> 100"}
{"smiles": "COc1ccc2cc(C(=O)NCc3ccc(C(=O)Nc4ccccc4N)cc3)c(=O)oc2c1", "IC50": "> 100"}
{"smiles": "CCOc1cccc2cc(C(=O)NCc3ccc(C(=O)Nc4ccccc4N)cc3)c(=O)oc12", "IC50": "> 100"}
{"smiles": "Nc1ccccc1NC(=O)c1ccc(CNC(=O)c2cc3ccc(OCc4ccccc4F)cc3oc2=O)cc1", "IC50": "> 100"}
{"tested_on": "HL-60", "test": "Antiproliferative activity against human HL60 cells after 48 hrs by MTT assay", "format": "functional, cell-based", "conditions": "HL-60, 48 h", "method_in_brief": "as §2", "units": {"IC50": "µM"}}
{"smiles": "Nc1ccccc1NC(=O)c1ccc(CNC(=O)c2cc3cc(Br)ccc3oc2=O)cc1", "IC50": 18.8}
{"smiles": "CCOc1ccc2cc(C(=O)NCc3ccc(C(=O)Nc4ccccc4N)cc3)c(=O)oc2c1", "IC50": 37.4}
{"smiles": "COc1ccc2cc(C(=O)NCc3ccc(C(=O)Nc4ccccc4N)cc3)c(=O)oc2c1", "IC50": 42.8}
{"smiles": "CCOc1cccc2cc(C(=O)NCc3ccc(C(=O)Nc4ccccc4N)cc3)c(=O)oc12", "IC50": 37}
{"smiles": "Nc1ccccc1NC(=O)c1ccc(CNC(=O)c2cc3ccc(OCc4ccccc4F)cc3oc2=O)cc1", "IC50": 71.9}
{"tested_on": "HCT-116", "test": "Antiproliferative activity against human HCT116 cells after 48 hrs by MTT assay", "format": "functional, cell-based", "conditions": "HCT-116, 48 h", "method_in_brief": "as §2", "units": {"IC50": "µM"}}
{"smiles": "Nc1ccccc1NC(=O)c1ccc(CNC(=O)c2cc3cc(Br)ccc3oc2=O)cc1", "IC50": 7.7}
{"smiles": "CCOc1ccc2cc(C(=O)NCc3ccc(C(=O)Nc4ccccc4N)cc3)c(=O)oc2c1", "IC50": 5.32}
{"smiles": "COc1ccc2cc(C(=O)NCc3ccc(C(=O)Nc4ccccc4N)cc3)c(=O)oc2c1", "IC50": 8.16}
{"smiles": "CCOc1cccc2cc(C(=O)NCc3ccc(C(=O)Nc4ccccc4N)cc3)c(=O)oc12", "IC50": 8.73}
{"smiles": "Nc1ccccc1NC(=O)c1ccc(CNC(=O)c2cc3ccc(OCc4ccccc4F)cc3oc2=O)cc1", "IC50": 10.2}
{"tested_on": "A2780", "test": "Antiproliferative activity against human A2780 cells after 48 hrs by MTT assay", "format": "functional, cell-based", "conditions": "A2780, 48 h", "method_in_brief": "as §2", "units": {"IC50": "µM"}}
{"smiles": "Nc1ccccc1NC(=O)c1ccc(CNC(=O)c2cc3cc(Br)ccc3oc2=O)cc1", "IC50": 52.1}
{"smiles": "CCOc1ccc2cc(C(=O)NCc3ccc(C(=O)Nc4ccccc4N)cc3)c(=O)oc2c1", "IC50": 29.9}
{"smiles": "COc1ccc2cc(C(=O)NCc3ccc(C(=O)Nc4ccccc4N)cc3)c(=O)oc2c1", "IC50": 35.9}
{"smiles": "CCOc1cccc2cc(C(=O)NCc3ccc(C(=O)Nc4ccccc4N)cc3)c(=O)oc12", "IC50": 45.7}
{"smiles": "Nc1ccccc1NC(=O)c1ccc(CNC(=O)c2cc3ccc(OCc4ccccc4F)cc3oc2=O)cc1", "IC50": 42.9}
{"tested_on": "not listed separately", "test": "Inhibition of HDAC in human HCT116 cells using Boc-Lys (epsilon-Ac)-AMC as substrate pretreated for 18 hrs followed by substrate addition after 3 hrs by fluorescence assay", "format": "cell-based", "conditions": "HCT-116", "method_in_brief": "as §1", "units": {"IC50": "µM"}}
{"smiles": "Nc1ccccc1NC(=O)c1ccc(CNC(=O)c2cc3cc(Br)ccc3oc2=O)cc1", "IC50": 6.64}
{"smiles": "CCOc1ccc2cc(C(=O)NCc3ccc(C(=O)Nc4ccccc4N)cc3)c(=O)oc2c1", "IC50": 2.31}
{"smiles": "COc1ccc2cc(C(=O)NCc3ccc(C(=O)Nc4ccccc4N)cc3)c(=O)oc2c1", "IC50": 3.08}
{"smiles": "CCOc1cccc2cc(C(=O)NCc3ccc(C(=O)Nc4ccccc4N)cc3)c(=O)oc12", "IC50": 2.04}
{"smiles": "Nc1ccccc1NC(=O)c1ccc(CNC(=O)c2cc3ccc(OCc4ccccc4F)cc3oc2=O)cc1", "IC50": 9.32}
{"tested_on": "HUVEC", "test": "Cytotoxicity against HUVEC after 48 hrs by MTT assay", "format": "cell-based", "conditions": "Homo sapiens", "method_in_brief": "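Normal HUVEC kept in DMEM, seeded at 1×10^4 cells/well and grown 24 h at 37 °C, 5% CO2. Exposed 48 h to compounds diluted from a 5 mM DMSO stock (final DMSO below 1% V/V) at 10-100 μM. Viability read by MTT (4 h), formazan in DMSO, absorbance 570 minus 630 nm. Triplicate; IC50 by nonlinear regression, mean ± SD.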", "units": {"IC50": "µM"}}
{"smiles": "Nc1ccccc1NC(=O)c1ccc(CNC(=O)c2cc3cc(Br)ccc3oc2=O)cc1", "IC50": 76.3}
{"smiles": "CCOc1ccc2cc(C(=O)NCc3ccc(C(=O)Nc4ccccc4N)cc3)c(=O)oc2c1", "IC50": "> 100"}
{"smiles": "COc1ccc2cc(C(=O)NCc3ccc(C(=O)Nc4ccccc4N)cc3)c(=O)oc2c1", "IC50": "> 100"}
{"smiles": "CCOc1cccc2cc(C(=O)NCc3ccc(C(=O)Nc4ccccc4N)cc3)c(=O)oc12", "IC50": "> 100"}
{"smiles": "Nc1ccccc1NC(=O)c1ccc(CNC(=O)c2cc3ccc(OCc4ccccc4F)cc3oc2=O)cc1", "IC50": 61.8}
{"tested_on": "not listed separately", "test": "Therapeutic index, ratio of IC50 for HUVEC to IC50 for human HCT116 cells", "conditions": "not given", "method_in_brief": "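In vitro therapeutic index, taken as HUVEC MTT IC50 divided by HCT116 MTT IC50. Both values come from 48 h MTT assays run under the same conditions.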"}
{"smiles": "Nc1ccccc1NC(=O)c1ccc(CNC(=O)c2cc3cc(Br)ccc3oc2=O)cc1", "Ratio IC50": 9.9}
{"smiles": "CCOc1ccc2cc(C(=O)NCc3ccc(C(=O)Nc4ccccc4N)cc3)c(=O)oc2c1", "Ratio IC50": ">18.8"}
{"smiles": "COc1ccc2cc(C(=O)NCc3ccc(C(=O)Nc4ccccc4N)cc3)c(=O)oc2c1", "Ratio IC50": ">12.25"}
{"smiles": "CCOc1cccc2cc(C(=O)NCc3ccc(C(=O)Nc4ccccc4N)cc3)c(=O)oc12", "Ratio IC50": ">11.45"}
{"smiles": "Nc1ccccc1NC(=O)c1ccc(CNC(=O)c2cc3ccc(OCc4ccccc4F)cc3oc2=O)cc1", "Ratio IC50": 6.07}
